Where two headings read alike, the source gives them in different places.
Legend:
[1] = assay type: in vivo, human; settings: for Relative difference in Cmax C vs. A (95% CI): esomeprazole 3 hours prior vs regorafenib alone; for Relative difference in Cmax B vs. A (95% CI): esomeprazole concomitant vs regorafenib alone; for Cmax (geomean (CV)) / Tmax: plasma; for Cmax (geomean (CV)): CV in %; for Tmax: human, oral, Tmax (median (IQR))
In short: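 mCRC or GIST patients: regorafenib 120 or 160 mg daily, 14-day loading, 5 days alone or with esomeprazole 40 mg daily (concomitant or 3 h prior); sequence A-B-C or C-B-A. Plasma predose to 24 h on days 21, 49, 77; UPLC-MS/MS. Log Cmax: mixed model (treatment, sequence, phase fixed; subject random), geometric-mean ratio, Bonferroni 97.5% CI. Tmax: Wilcoxon signed rank.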

[2] = compared with other TKIs, despite solid dispersion formulation; cited from earlier work
[3] = cited from earlier work
Toxicity = assay type: in vivo, human; settings: whole study period
In short: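 Incidence of toxicity tallied per phase in patients on regorafenib 120 or 160 mg daily, alone or with esomeprazole 40 mg daily; only toxicity new or worsened relative to baseline counted.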

[4] = after oral administration; cited from earlier work
[5] = mCRC, unselected group, third or fourth line; cited from earlier work
[6] = erlotinib combined with omeprazole; cited from earlier work
[7] = phase A: regorafenib alone, 120 mg at steady state
[8] = phase A: regorafenib alone, 120 mg once daily at steady state
[9] = phase B: regorafenib + esomeprazole 40 mg concomitant
[10] = phase B: regorafenib + esomeprazole concomitant
[11] = phase C: regorafenib + esomeprazole 40 mg 3 hours prior
[12] = phase C: regorafenib + esomeprazole 3 hours prior

| SMILES | Relative difference in Cmax C vs. A (95% CI) [1] | Relative difference in Cmax B vs. A (95% CI) [1] | Tmax (median (IQR)) [1, 7] | Cmax (geomean (CV)) [1, 8] | Cmax (geomean (CV)) [1, 9] | Tmax (median (IQR)) [1, 10] | Cmax (geomean (CV)) [1, 11] | Tmax (median (IQR)) [1, 12] | other results |
| --- | --- | --- | --- | --- | --- | --- | --- | --- | --- |
| CNC(=O)c1cc(Oc2ccc(NC(=O)Nc3ccc(Cl)c(C(F)(F)F)c3)c(F)c2)cc[n+]1[O-] [M‐2] | −9.3% (−38.1 to 32.9%) | −11.0% (−38.7 to 29.1%) | 3.3 (2.0–6.0) hours | 2.9 (72.0) μg/mL | 2.6 (60.9) μg/mL | 2.6 (2.1–3.5) hours | 2.6 (44.2) μg/mL | 3.5 (2.5–6.0) hours |  |
| NC(=O)c1cc(Oc2ccc(NC(=O)Nc3ccc(Cl)c(C(F)(F)F)c3)c(F)c2)cc[n+]1[O-] [M‐5] | −9.1% (−43.2 to 45.5%) | −10.4% (−34.6 to 22.8%) | 2.6 (1.5–4.0) hours | 1.6 (118.8) μg/mL | 1.4 (132.4) μg/mL | 2.3 (1.5–8.0) hours | 1.4 (107.6) μg/mL | 3.5 (2.5–6.0) hours |  |
| CNC(=O)c1cc(Oc2ccc(NC(=O)Nc3ccc(Cl)c(C(F)(F)F)c3)c(F)c2)ccn1 [Regorafenib, 4‐[4‐({[4‐chloro‐3‐(trifluoromethyl)phenyl]carbamoyl}amino)‐3‐fluorophenoxy]‐N‐methylpyridine‐2‐carboxamide] | −12.1% (−32.0 to 13.8%) | −16.5% (−34.9 to 7.0%) |  |  |  |  |  |  | Solubility [2]: low solubility; Basic predicted pKa [3]: around 2; Pharmacokinetic interaction with esomeprazole ([1]; esomeprazole concomitant or 3 hours prior): did not reveal a significant pharmacokinetic interaction; Tmax ([1]; 120 mg, phase A: regorafenib alone, 120 mg at steady state): 2.5 h; Tmax [1, 10]: 2.5 h; Tmax [1, 12]: 3 h; Incidence of anorexia ≥ grade 3 (Toxicity): 14%; Incidence of hand/foot skin reaction ≥ grade 3 (Toxicity): 14%; Incidence of hypertension ≥ grade 3 (Toxicity): 64%; Incidence of anorexia (Toxicity; all grades): 71%; Incidence of fatigue (Toxicity; all grades): 71%; Incidence of hand/foot skin reaction (Toxicity; all grades): 64%; Incidence of hypertension (Toxicity; all grades): 71%; Incidence of stomatitis (Toxicity; all grades): 57%; Incidence of hoarseness (Toxicity; all grades, 14 patients): 79%; Time of maximum concentration (Tmax) [4]: 3 to 4 h; Median overall survival increase compared with placebo [5]: 1.4 months |
| C#Cc1cccc(Nc2ncnc3cc(OCCOC)c(OCCOC)cc23)c1 [erlotinib] |  |  |  |  |  |  |  |  | Decrease in systemic exposure [6]: 46% |
